# Calls of active or inactive are those of the source.
# Tests used:
# [1] = test system: HL-60(TB); test: Cytotoxicity against human HL-60(TB) cells assessed as growth inhibition after 72 hrs by […] assay; type: functional; conditions: HL-60, 72 h
# In short: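 HL-60(TB) was tested within the NCI 60 human cancer cell line panel. Compounds that met the NCI single-dose activity criteria were retested on the full panel at 5 concentrations in 10-fold dilutions (10-4–10-8 M). GI50 is the molar concentration giving 50% inhibition of net cell growth; TGI was also reported.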
# [2] = test system: A549; test: Cytotoxicity against human A549 cells assessed as growth inhibition after 72 hrs by MTT assay; type: functional; conditions: A549, 72 h
# [3] = test system: NCI-H226; test: Cytotoxicity against human NCI-H226 cells assessed as growth inhibition after 72 hrs by MTT assay; type: functional; conditions: NCI-H226, 72 h
# [4] = test system: HCC 2998; test: Cytotoxicity against human HCC2998 cells assessed as growth inhibition after 72 hrs by MTT assay; type: functional; conditions: HCC 2998, 72 h
# [5] = Cytotoxicity against human HCT116 cells assessed as growth inhibition after 72 hrs by MTT assay; type: functional; conditions: HCT-116, 72 h
# [6] = test system: MDA-MB-435; test: Cytotoxicity against human MDA-MB-435 cells assessed as growth inhibition after 72 hrs by MTT assay; type: functional; conditions: MDA-MB-435, 72 h
# [7] = Cytotoxicity against human OVCAR4 cells assessed as growth inhibition after 72 hrs by MTT assay; type: functional; conditions: OVCAR-4, 72 h
# In short: (§1)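 NCI 60-cell-line panel screen. Compounds were tested at 5 concentrations in 10-fold dilution (10^-4 to 10^-8 M) across the full panel. GI50 was taken as the molar concentration giving 50% inhibition of net cell growth.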
# [8] = Cytotoxicity against human OVCAR8 cells assessed as growth inhibition after 72 hrs by MTT assay; type: functional; conditions: OVCAR-8, 72 h; in short: as §1
# [9] = test system: RXF 393; test: Cytotoxicity against human RXF393 cells assessed as growth inhibition after 72 hrs by MTT assay; type: functional; conditions: RXF 393, 72 h; in short: as §1
# [10] = test system: SN12C; test: Cytotoxicity against human SN12C cells assessed as growth inhibition after 72 hrs by MTT assay; type: functional; in short: as §1
# [11] = test system: TK-10; test: Cytotoxicity against human TK10 cells assessed as growth inhibition after 72 hrs by MTT assay; type: functional; conditions: TK-10, 72 h; in short: as §1
# [12] = Cytotoxicity against human UO31 cells assessed as growth inhibition after 72 hrs by MTT assay; type: functional; conditions: UO-31, 72 h; in short: as §1
# [13] = test system: MCF7; test: Cytotoxicity against human MCF7 cells assessed as growth inhibition after 72 hrs by MTT assay; type: functional; conditions: MCF7, 72 h
# [14] = test system: MDA-MB-231; test: Cytotoxicity against human MDA-MB-231 cells assessed as growth inhibition after 72 hrs by MTT assay; type: functional; conditions: MDA-MB-231, 72 h
# [15] = test system: BT-549; test: Cytotoxicity against human BT549 cells assessed as growth inhibition after 72 hrs by MTT assay; type: functional; conditions: BT-549, 72 h
# [16] = test system: T47D; test: Cytotoxicity against human T47D cells assessed as growth inhibition after 72 hrs by MTT assay; type: functional; in short: as §1
# [17] = test system: Jurkat; test: Cytotoxicity against human Jurkat cells assessed as growth inhibition after 72 hrs by MTT assay; type: functional
# In short: (§2)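 Cells were grown in medium with 10% heat-inactivated FBS plus penicillin/streptomycin: RPMI-1640 for Jurkat and CEM, DMEM for A-431, HAM's F12 for LoVo. The doxorubicin-resistant LoVo subclone was kept with 0.1 µg/mL doxorubicin. Cells were seeded at 5x10^3 per well and pre-incubated 24 h at 37 °C.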
# [18] = test system: CCRF-CEM; test: Cytotoxicity against human CEM cells assessed as growth inhibition after 72 hrs by MTT assay; type: functional; in short: as §2
# [19] = test system: LoVo; test: Anticlonogenic activity against human LoVo cells assessed as inhibition of colony formation of cells incubated for 24 hrs followed by compound washout measured after 1 to 2 weeks by crystal violet staining-based assay; type: functional, cell-based
# In short: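 LoVo cells were plated at 1000 per well in six-well plates and exposed to compound at different concentrations for 24 h. Medium was then replaced, with fresh medium every 2–3 days, until colonies formed (1–2 weeks). Colony number is given as a percentage of untreated cells (100%), as mean ± SEM of 3 independent experiments.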
# [20] = Cytotoxicity against human LoVo/DX cells assessed as growth inhibition after 72 hrs by MTT assay; type: functional; in short: as §2
# [21] = test system: Jurkat; test: Cell cycle arrest in human Jurkat cells assessed as accumulation at S phase at 0.5 uM after 24 hrs by propidium iodide staining-based flow cytometry (reference value: 15.5%); type: functional
# [22] = test system: Jurkat; test: Cell cycle arrest in human Jurkat cells assessed as accumulation at S phase at 0.25 uM after 24 hrs by propidium iodide staining-based flow cytometry (reference value: 15.5%); type: functional
# [23] = test system: Jurkat; test: Cell cycle arrest in human Jurkat cells assessed as accumulation at G2/M phase at 0.25 uM after 24 hrs by propidium iodide staining-based flow cytometry (reference value: 21.9%); type: functional
# [24] = test system: Jurkat; test: Cell cycle arrest in human Jurkat cells assessed as accumulation at subG1 phase at 0.5 uM after 24 hrs by propidium iodide staining-based flow cytometry (reference value: 5.3%); type: functional
# [25] = test system: Jurkat; test: Cell cycle arrest in human Jurkat cells assessed as accumulation at subG1 phase at 0.25 uM after 24 hrs by propidium iodide staining-based flow cytometry (reference value: 5.3%); type: functional
# [26] = test system: Jurkat; test: Induction of apoptosis in human Jurkat cells assessed as loss of plasma membrane asymmetry at 250 to 500 nM after 6 hrs by annexin V-FITC/propidium iodide staining-based flow cytofluorimetric analysis; type: functional, cell-based
# In short: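 Jurkat cells were incubated with 250 or 500 nM compound for 6 h or 24 h. They were then double-stained with Annexin V-FITC and propidium iodide and analysed by flow cytometry (488 nm excitation; emission 525 and 585 nm). Mean ± SEM of 3 experiments.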
# [27] = test system: Jurkat; test: Induction of apoptosis in human Jurkat cells assessed as caspase-9 activation at 500 nM after 6 hrs by plate reader analysis; type: functional, cell-based
# In short: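 Jurkat cells were treated with 500 nM compound for 6 h and 24 h, then lysed. Lysates were incubated with pNA-conjugated substrates: Ac-DEVD (caspase-3), Ac-IETD (caspase-8) and LEHD (caspase-9). pNA release was read at 405 nm and normalized to Bradford protein. Results are expressed as fold increase over untreated control.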
# [28] = test system: Jurkat; test: Induction of apoptosis in human Jurkat cells assessed as mitochondrial membrane potential depolarization after 24 hrs by JC-1 staining-based flow cytometry; type: functional, cell-based
# In short: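 After 24 h of treatment, Jurkat cells were resuspended in HBSS and stained with JC-1. Flow cytometry measured the percentage of cells with low potential (green monomer fluorescence). Mean ± SEM of 3 experiments.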
# [29] = test system: Jurkat; test: Induction of apoptosis in human Jurkat cells assessed as lysosomal dysfunction at 250 to 500 nM after 24 hrs by acridine orange staining-based flow cytometry relative to control; type: functional, cell-based
# In short: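 Jurkat cells were treated for 24 h at two concentrations, then stained with acridine orange. Flow cytometry (488 nm excitation, FL3 emission) scored red fluorescence of intact lysosomes. Mean ± SEM of at least 3 experiments, compared with control.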
# [30] = Binding affinity to DNA (unknown origin) at compound to DNA ratio 0.01 to 0.04 by linear dichroism method
# In short: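 Linear dichroism spectra were recorded at different compound/DNA ratios in 10 mM phosphate buffer, pH 7.2.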
# [31] = Cytotoxicity against human PC3 cells assessed as growth inhibition after 72 hrs by MTT assay; type: functional; conditions: PC-3, 72 h; in short: as §1
Compound,GI50 [1] [nM],GI50 [2] [nM],GI50 [3] [nM],GI50 [4] [nM],GI50 [5] [nM],GI50 [6] [nM],GI50 [7] [nM],GI50 [8] [nM],GI50 [9] [nM],GI50 [10] [nM],GI50 [11] [nM],GI50 [12] [nM],GI50 [13] [nM],GI50 [14] [nM],GI50 [15] [nM],GI50 [16] [nM],GI50 [17] [nM],GI50 [18] [nM],inhibition [19],GI50 [20] [nM],other results
COc1ccc2c(c1)nnc1c3cccnc3[nH]c21,160,7900,2620,8230,210,1440,1410,620,660,1630,4520,120,230,1420,3430,490,90,650,Dose-dependent effect,1210,Activity [21]: 28.6%; Activity [22]: 24.1%; Activity [23]: 45.7%; Activity [24]: 39.8%; Activity [25]: 27.8%; Activity [26]: inactive; Activity [27]: Active; Activity [28]: Dose-dependent effect; Activity [29]: inactive; Activity [30]: Active
COc1cc2nnn3c4ncccc4c(N=O)c3c2cc1OC,40,13300,3700,1000,61,2380,1910,820,400,1800,5260,400,260,2600,5530,210,200,240,Dose-dependent effect,4330,GI50 [31]: 2360 nM; Activity [21]: 24.7%; Activity [22]: 15.4%; Activity [23]: 47.3%; Activity [24]: 21.7%; Activity [25]: 18.7%; Activity [26]: inactive; Activity [27]: Active; Activity [28]: Dose-dependent effect; Activity [29]: inactive; Activity [30]: inactive
COc1cc2nnc3c4cccnc4[nH]c3c2cc1OC,190,7900,1940,1950,130,2230,1600,1250,710,2270,2380,490,340,2690,3700,400,,,,,GI50 [31]: 1490 nM
COc1ccc2c(c1)nnn1c3ncccc3c(N=O)c21,43,10800,4140,7230,60,1940,1290,3900,310,1400,5080,76,130,1260,5060,160,90,220,Dose-dependent effect,650,Activity [21]: 27.2%; Activity [22]: 25.1%; Activity [23]: 39.4%; Activity [24]: 39.1%; Activity [25]: 22.5%; Activity [26]: inactive; Activity [27]: Active; Activity [28]: Dose-dependent effect; Activity [29]: inactive; Activity [30]: inactive
O=Nc1c2cccnc2n2nnc3ccc(Cl)cc3c12,300,2200,2190,8400,190,1260,980,1800,560,1460,940,650,570,680,1780,260,,,,,GI50 [31]: 740 nM
